Screening data: PubChem, several laboratories
APOBEC3A inh = blocks human APOBEC3A ssDNA deamination | P31941 | recombinant A3A, FAM/TAMRA ssDNA deamination fluorescence | inhibition, % at 20 µM | 330,000 compounds, 0.41% hits | AID 493011;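 active = at least 40% inhibition at 20 µM here, with at most 30% in a related deaminase screen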
Target sequence (P31941 whole entry, looked up): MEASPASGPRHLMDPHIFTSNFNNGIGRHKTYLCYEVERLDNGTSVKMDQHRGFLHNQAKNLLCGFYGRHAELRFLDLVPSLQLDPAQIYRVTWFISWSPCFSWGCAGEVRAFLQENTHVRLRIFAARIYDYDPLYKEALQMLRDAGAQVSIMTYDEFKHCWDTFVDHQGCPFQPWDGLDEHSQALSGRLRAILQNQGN
FN deposit inh = fibronectin deposition inhibition. 350,000 compounds, 0.086% hits. AH1F fibroblasts, Alexa488-fibronectin deposition fluorescence, overnight. inhibition, % at 12.6 µM. AID 743247;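 active = mean inhibition across replicates of 30% or more, regardless of how many single replicates reach that level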
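Material: AH1F fibroblasts assembling fluorescent fibronectin matrix; amount: 10000 AH1F cells/well; medium: DMEM, 2% serum; reagent: Alexa488-fibronectin, 24 nM final in well; dosing: single compound dose, delivered by pin transfer; incubation: 1 h adhesion, overnight exposure; detection: fluorescence after three HBSS washes, excitation 485 nm, emission 525 nm; measure: fibronectin deposition inhibition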
ABHD5-PLIN5 inh = inhibitors of human ABHD5-perilipin-5 interaction | AID 602281 | Split G. princeps luciferase complementation, luminescence, 4 h | inhibition, % at 4 µM | Q00G26+Q8WTS1 | 360,000 compounds, 0.78% hits;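 active = inhibition above the mean inhibition across every tested compound plus 3 SD, cut at about 22% in these data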
A3G deaminase = APOBEC3G (human) deaminase inhibition; Q9HC16; recombinant A3G, ssDNA deamination FAM/TAMRA fluorescence; inhibition, % at 20 µM; 330,000 compounds, 0.28% hits;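 active = inhibition of at least 40% at 20 µM, with no more than 30% in the related APOBEC3A deaminase screen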
Target sequence (Q9HC16 whole entry, looked up): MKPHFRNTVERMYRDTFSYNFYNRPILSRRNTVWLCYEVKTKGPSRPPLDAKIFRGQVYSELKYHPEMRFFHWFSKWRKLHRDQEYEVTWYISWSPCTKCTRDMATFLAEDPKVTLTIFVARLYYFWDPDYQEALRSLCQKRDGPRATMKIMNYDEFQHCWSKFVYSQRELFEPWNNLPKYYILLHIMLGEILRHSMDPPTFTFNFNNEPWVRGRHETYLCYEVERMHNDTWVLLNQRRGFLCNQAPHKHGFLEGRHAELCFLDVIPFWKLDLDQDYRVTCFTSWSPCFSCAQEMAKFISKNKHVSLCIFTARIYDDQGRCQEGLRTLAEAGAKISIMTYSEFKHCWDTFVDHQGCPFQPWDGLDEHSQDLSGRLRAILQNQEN
APOBEC3G confirm = confirmation of human APOBEC3G DNA deaminase inhibitors; shares compounds with A3G deaminase; recombinant A3G ssDNA deaminase, UDG/FAM-TAMRA fluorescence; inhibition, % at 20 µM; 890 compounds, 72% hits;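 active = inhibition reaching a set limit in any replicate at 20 µM, the limit being 80% of the first screen's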
UDG A3G counter = E. coli UDG inhibition in APOBEC3G counter-screen; shares compounds with A3G deaminase; UDG counterscreen, FAM/TAMRA oligo fluorescence; 710 tested, under 10 active; AID 504715; inhibition, % at 20 µM;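 active = compounds giving 40% or more inhibition at 20 µM in any one of the three replicates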;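 also: inhibitors lower the FAM signal released by uracil excision and alkaline cleavage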
Numbers stand for hits; n = inactive; x = no result shown; ! = a repeat was not active. A selection: hits, their analogues and other compounds. The true share with any hit is near 1.2%.

SMILES	APOBEC3A inh	FN deposit inh	ABHD5-PLIN5 inh	A3G deaminase	APOBEC3G confirm	UDG A3G counter
C[C@H]1CN([C@@H](C)CO)C(=O)c2cc(NC(=O)CCCN(C)C)ccc2O[C@H]1CN(C)Cc1ccc(-c2ccccc2)cc1	x	n	x	x	x	x
COc1cccc(/C=N/n2c(-c3cc(C)[nH]n3)n[nH]c2=S)c1OC	n	n	n	43.1	84.6	n
CC(C)NC(=O)Nc1cccc2c1O[C@H](CN(C)C(=O)Nc1ccccc1)[C@H](C)CN([C@H](C)CO)C2=O	x	n	x	x	x	x
Cc1ccc(C(=O)/C=C\C(=O)c2ccc(C)cc2)cc1	x	n	n	x	x	x
O=C(NC1CCCCCC1)C(=S)N1CCOCC1	n	x	n	54.3	44.1	n
COc1ccc(CN(C)C[C@H]2OCc3cn(nn3)CCCC(=O)N([C@@H](C)CO)C[C@H]2C)cc1	x	n	x	x	x	x
CC(C)(C)OC(=O)N[C@@H](Cc1ccccc1)c1nnc(S(=O)(=O)Cc2cccc(F)c2)o1	n	x	x	n	x	x
CC(C)(C)n1nnnc1C(c1cccnc1)N(Cc1ccccc1)Cc1ccco1 (configuration not stated)	n	x	n	40.7	n	x
Cc1ccc(-n2c(SCC(=O)NCc3ccco3)nc3sc(C)c(C)c3c2=O)cc1	n	n	n	n	x	x
CC(C)(C)C1CCC2(CC1)NC(=S)N(c1ccccc1)N2 (configuration not stated)	n	n	n	48.9	n	n
CC(C)(O)C1Cc2cc(/C=C/C(=O)O)c(O)cc2O1 (configuration not stated)	n	n	n	82	94	n
COc1cc(C2CC(=O)N3CN(c4ccccc4C)CSC3=C2C#N)cc(OC)c1OC (configuration not stated)	n	n	x	48.8	33.3	x
Cc1cc(-c2n[nH]c(=S)n2CC(C)C)cs1	n	x	n	49.4	66.1	n
NC(=O)c1c(NC(=O)CCCn2cnc([N+](=O)[O-])n2)sc2c1CCCC2	n	n	n	59.2	41.4	n
Cc1cc(C)n(CCc2nc(-c3ccc(C)o3)cs2)n1	n	x	n	47.2	39.8	x
O=C(NC1CCCCC1)N1CC(=O)N2[C@H](CO)[C@H](c3ccc(/C=C/c4ccccc4)cc3)[C@@H]2C1	x	n	x	x	x	x
COc1ccccc1NC(=O)N[C@H]1CC[C@@H](CCn2cc(-c3ccccc3OC)nn2)O[C@@H]1CO	x	n	x	x	x	x
Cc1c2cnn(CC(=O)Nc3c(F)c(F)cc(F)c3F)c(=O)c2c(C)n1Cc1ccccc1F	n	n	n	44.9	47.7	n
c1ccc(SSc2ccccn2)nc1	n	x	34.7	63.8	87.8	n
CCN1c2ccccc2NC2C1C(C(C)=O)C(=O)N2c1ccc(Cl)cc1 (configuration not stated)	n	x	n	n	x	x
N#Cc1c(NC2CCCCC2)nc(-c2ccco2)c2c1CCCC2	n	x	n	n	x	x
Nc1nc2cc(S(=O)(=O)N3CCOCC3)ccc2o1	n	n	n	46	43	n
CN1C(=O)c2cc(NC(=O)Nc3ccccc3)ccc2OC[C@H]2O[C@H](CC(=O)NC3CCC3)CC[C@@H]21	x	n	x	x	x	x
S=c1[nH]nc(Nc2ccccc2Cl)s1	n	n	n	45.4	65.8	n
C[C@@H]1CN([C@@H](C)CO)C(=O)Cc2cc(NC(=O)Nc3ccc4c(c3)OCO4)ccc2O[C@H]1CN(C)C(=O)NC1CCCCC1	x	n	x	x	x	x
SMILES	APOBEC3A inh	FN deposit inh	ABHD5-PLIN5 inh	A3G deaminase	APOBEC3G confirm	UDG A3G counter
CC(NC(=O)/C(C#N)=C/c1ccco1)c1ccccc1 (configuration not stated)	n	n	n	n	x	x
CCCN(C)C[C@@H]1Oc2ncc(Br)cc2C(=O)N([C@H](C)CO)C[C@H]1C	x	n	x	x	x	x
COCC(=O)Nc1ccc2c(c1)[C@@H]1C[C@H](CC(=O)NCCc3ccccc3)O[C@H](CO)[C@@H]1O2	x	n	x	x	x	x
CC(CN1CCN(CC(C)C(=O)c2ccccc2)CC1)C(=O)c1ccccc1 (configuration not stated)	x	x	n	x	x	x
N#CC(c1nc2ccccc2nc1N1CCCC1)S(=O)(=O)c1cccs1 (configuration not stated)	n	n	n	51.1	n	n
Nn1c(Cc2ccc(Br)cc2)n[nH]c1=S	n	n	n	50.6	80.4	n
C[C@@H]1CN=C2N(CCNC(=O)CCC3CCCCC3)[C@H](Cc3ccc(O)cc3)CN21	n	n	n	n	x	x
CC(=O)c1ccc(NC(=O)c2ccc(NC(=O)c3ccco3)cc2)cc1	n	x	n	56.8	56.6	n
COc1cccc(C2CC(=O)N3CN(c4ccccc4F)CSC3=C2C#N)c1 (configuration not stated)	n	x	n	57.2	30.8	n
C=C(C)C(=O)Nc1cccc(C2=NOC3(C2)C[C@@H](C(N)=O)N(C(=O)[C@H]2CCC(=O)N2)C3)c1 (some centres not stated)	n	n	n	42.6	45.7	n
COc1cccc2c(C)nc(Nc3nc(CSc4nnc(C)s4)cc(=O)[nH]3)nc12	n	n	n	41.1	n	x
Cc1cc(C)nc(NS(=O)(=O)c2ccc(N)cc2)n1	n	n	n	n	x	x
COc1ccc(Cc2n[nH]c(=S)n2N)cc1OC	n	n	n	60.9	57.9	n
C=CCn1c(-c2cccc(S(=O)(=O)N(CC)CC)c2)n[nH]c1=S	n	n	n	46.7	79.0	n
COc1ccc(S(=O)(=O)n2nc(-c3cc(OC)c(OC)c(OC)c3)cc2N)cc1OC	n	n	n	n	x	x
NC(=O)CSc1nc2cc(S(=O)(=O)N3CCOCC3)ccc2o1	n	n	n	43	24	n
COc1ccc(/C=N/n2c(-c3n[nH]c4c3CCC4)n[nH]c2=S)c(OC)c1OC	n	n	n	48.8	81.9	n
Cc1ccc(-c2ccc3c(c2)O[C@H](CN(C)C(=O)CC2CC2)[C@H](C)CN([C@H](C)CO)S3(=O)=O)cc1	x	n	x	x	x	x
O=C(Nc1cccc(S(=O)(=O)Nc2ccccc2F)c1)c1ccco1	n	n	n	n	x	x
COc1cccc2cc(-c3n[nH]c(=S)n3C)oc12	n	n	n	54.2	80.3	n
CN1c2ccc(-c3ccccc3)cc2[C@H]2[C@H](CCN2C(=O)c2ccncc2)[C@H]1CO	x	n	x	x	x	x
CC(C)c1cccc(NC(=O)C[C@H]2CC[C@H]3[C@@H](COc4ccc(NC(=O)c5cnccn5)cc4C(=O)N3C)O2)c1	x	n	x	x	x	x
Cc1ccc2c(c1)-c1c(ssc1=S)C(C)(C)N2C(=O)c1ccco1	n	n	n	42.0	55.3	n
O=C(Nc1ccc(Cl)cc1Cl)c1cccc(N2C(=O)C=CC2=O)c1	n	n	n	53.3	58.8	n
O=C(C[C@H]1CC[C@H](NC(=O)Nc2cc(F)ccc2F)[C@@H](CO)O1)NCc1ccc2c(c1)OCO2	x	n	x	x	x	x
CN1C(=O)c2cc(NC(=O)C3CCC3)ccc2OC[C@H]2O[C@H](CC(=O)NCC3CCCCC3)CC[C@H]21	x	n	x	x	x	x
